Experimental data: ChEMBL document CHEMBL1131328 (J Med Chem, 1998); call rule not given here

Key:
MCF7 [1] = assay: Inhibition of estrogen-stimulated MCF-7 cell proliferation; type: functional, cell-based; conditions: Homo sapiens
Method in brief: (§1)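 MCF-7 breast tumor cells were stimulated to proliferate with 10⁻¹¹ M 17β-estradiol, with test compound added to measure inhibition of that proliferation. IC50 was derived from the inhibition.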

Rattus norvegicus [2] = assay: Percent decrease in serum cholesterol relative to OVX controls, at 0.01 mg/Kg compound dose; type: functional
Method in brief: (§2)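 Ovariectomized rats were dosed daily for 4 days, and serum cholesterol was measured. Values are mean percent decrease relative to OVX controls ± SEM, n ≥ 5 per group, with significance at p ≤ 0.05. ED50 is the dose reducing serum cholesterol by 50% relative to OVX controls.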

Rattus norvegicus [3] = species on record: Rattus norvegicus; assay: Dose required to reduce serum cholesterol by 50% relative to ovariectomized (OVX) controls; type: functional; method in brief: as §2
Rattus norvegicus [4] = assay: Minimally effective dose(MED) (mg/kg body weight) at which a significant increase in EPO activity was observed in rats; type: functional; conditions: read-out: MED
Method in brief: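 Uterine eosinophil peroxidase (EPO) activity was measured in the 4-day ovariectomized rat assay. […] Activity at the MED is given as Vmax ± standard error.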

Rattus norvegicus [5] = assay: Percent decrease in serum cholesterol relative to OVX controls, at 1.0 mg/Kg compound dose; type: functional; method in brief: as §2
[6] = biological target: T1, Estrogen receptor (Rattus norvegicus) (UniProt P06211+Q62986)
[7] = biological target: T1, Estrogen receptor (Rattus norvegicus); assay: Minimally effective dose(MED) (mg/kg body weight) at which a statistically significant (p<= 0.05) increase in uterine weight/body weight was observed.; type: functional, organism-based
Method in brief: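 A 4-day ovariectomized rat assay with daily dosing. Uterine weight/body weight was compared with OVX controls. The MED is the lowest dose (mg/kg) giving a significant increase (p ≤ 0.05). Activity at the MED is given as percent increase over OVX controls ± standard error.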

MCF7 [8] = assay: Inhibition of estrogen-stimulated MCF-7 cell proliferation; not active; type: functional, cell-based, Homo sapiens; method in brief: as §1

IC50 (MCF7 [1]) [nM]	MED [6] [mg/kg]	IC50 (MCF7 [8])	SMILES	Decrease (Rattus norvegicus [2]) [%]	ED50 (Rattus norvegicus [3]) [mg/kg]	minimal effective dose (Rattus norvegicus [4]) [mg/kg]	Decrease (Rattus norvegicus [5]) [%]	MED [7] [mg/kg]
100			COc1ccc2c(c1)OC(c1ccc(OCCN3CCCCC3)cc1)c1c-2sc2cc(OC)ccc12 (configuration not stated)					
20	> 10		Oc1ccc2c(c1)OC(c1ccc(OCCN3CCCCC3)cc1)c1c-2sc2ccccc12 (configuration not stated)	46.5	0.5	> 10	53.7	
9	3		O=C1CCCN1CCOc1ccc(C2Oc3cc(O)ccc3-c3sc4cc(O)ccc4c32)cc1 (configuration not stated)	-15.2		> 3	4.4	
			CC/C(=C(\c1ccccc1)c1ccc(OCCN(C)C)cc1)c1ccccc1 [TAMOXIFEN]	39.2	0.2	0.1	71.1	
8	0.1		CCN(CC)CCOc1ccc(C2Oc3cc(O)ccc3-c3sc4cc(O)ccc4c32)cc1 (configuration not stated)	20.6	> 10	0.1	38.7	
0.4			Oc1ccc2c(c1)OC(c1ccc(OCCN3CCCCC3)cc1)c1c-2ccc2cc(O)ccc12 (configuration not stated)	57.2	0.02	> 10	65.7	> 10
		Not Active	C#C[C@]1(O)CC[C@H]2[C@@H]3CCc4cc(O)ccc4[C@H]3CC[C@@]21C [ETHINYL ESTRADIOL]	57.1	0.005	0.1		
6	1		Oc1ccc2c(c1)OC(c1ccc(OCCN3CCOCC3)cc1)c1c-2sc2cc(O)ccc12 (configuration not stated)	-48.7	> 10	1	14.3	
80	0.1		c1ccc2c(c1)OC(c1ccc(OCCN3CCCCC3)cc1)c1c-2sc2ccccc12 (configuration not stated)	39.8	0.7	> 10		
0.2	> 10		Oc1ccc2c(c1)OC(c1ccc(OCCN3CCCCC3)cc1)c1c-2sc2cc(O)ccc12 (configuration not stated)	62.2	0.15	> 10	47.6	
[…]			O=C(c1ccc(OCCN2CCCCC2)cc1)c1c(-c2ccc(O)cc2)sc2cc(O)ccc12 [RALOXIFENE]	44.9	[…]	> 10		
0.7	> 10		Oc1ccc2c(c1)OC(c1ccc(OCCN3CCCCC3)cc1)c1c-2oc2cc(O)ccc12 (configuration not stated)	17.4	> 10	> 10		
6	> 10		Oc1ccc2c3c(sc2c1)-c1ccccc1OC3c1ccc(OCCN2CCCCC2)cc1 (configuration not stated)	25.4	1	> 10	51.5	
0.6	0.1		Oc1ccc2c(c1)OC(c1ccc(OCCN3CCCC3)cc1)c1c-2sc2cc(O)ccc12 (configuration not stated)	38.5	0.2	> 1	68	
2	0.1		CN(C)CCOc1ccc(C2Oc3cc(O)ccc3-c3sc4cc(O)ccc4c32)cc1 (configuration not stated)	40.1	0.5	0.1	54.7	

SMILES	IC50 (MCF7 [1]) [nM]	MED [6] [mg/kg]	IC50 (MCF7 [8])	Decrease (Rattus norvegicus [2]) [%]	ED50 (Rattus norvegicus [3]) [mg/kg]	minimal effective dose (Rattus norvegicus [4]) [mg/kg]	Decrease (Rattus norvegicus [5]) [%]	MED [7] [mg/kg]
CC/C(=C(\c1ccc(O)cc1)c1ccc(OCCN(C)C)cc1)c1ccccc1	[…]							
